By MIC is commonly meant the lowest concentration that inhibits growth of the organism. The low end stands for a more susceptible organism, the high end for a less susceptible organism.

Consider 20 molecules from ChEMBL document CHEMBL1145867, “Muraymycins, novel peptidoglycan biosynthesis inhibitors: synthesis and SAR of their analogues” (2003).

Each structure is given as a SMILES string. ≈ marks a conversion by molar mass, not a printed value. Calls of active or inactive are those of the source. No cut-off for these calls is given here. Where only a bound is given, the exact number is not on record here.

The subject of one test is Staphylococcus sp. The experiment in a line: In vitro antimicrobial activity against Staphylococci. The class given is functional, staphyl ococcus species. The method, boiled down: (§1)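 Broth microdilution per NCCLS guidance. Serial dilutions of each agent in microtiter plates are inoculated with each organism to 10⁵ CFU/mL and incubated 18–22 h at 35 C in ambient air. MIC is the lowest concentration giving complete growth inhibition, judged by the unaided eye.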

Another test relates to Bacteria. The experiment in a line: In vitro antimicrobial activity against gram-negative organisms (10). The class given is functional. The gist of the method:
as §1

Another test deals with Enterococcus sp. Nature of the test: In vitro antimicrobial activity against Enterococci. It counts as functional. The gist of the method:
as §1

The nature of test [1]: The inhibitory activity of compound against MraY or MurG at 50 ug/mL; Inhibit.
Test [2] is described as follows: The inhibitory activity of compound against MraY or MurG at 12.5 ug/mL; No Inhibition.
The nature of test [3]: The inhibitory activity of compound against MraY or MurG at 100 ug/mL; Inhibit.
Test [4] in a line: The inhibitory activity of compound against MraY or MurG at 6.25 ug/mL; No Inhibition.
The nature of test [5]: The inhibitory activity of compound against MraY or MurG at 25 ug/mL; No Inhibition.
The nature of test [6]: The inhibitory activity of compound against MraY or MurG at 100 ug/mL; No Inhibition.
The nature of test [7]: The inhibitory activity of compound against MraY or MurG at 50 ug/mL; No Inhibition.

Take `COc1ccc(Cn2c(=O)ccn([C@@H]3OC([C@H](O)[C@H](NCCCNC(=O)[C@H](NC(=O)OCc4ccccc4)C(O)C(C)C)C(=O)OC(C)(C)C)[C@@H](O[Si](C)(C)C(C)(C)C)[C@H]3O[Si](C)(C)C(C)(C)C)c2=O)cc1` (stereo not given in full): the minimal inhibitory concentration (MIC) is > 128 µg/mL with Staphylococcus sp., > 128 µg/mL in the test on Bacteria and 128 µg/mL (≈ 123 µM) in the test on Enterococcus sp..
Regarding `COc1ccc(Cn2c(=O)ccn([C@@H]3OC([C@H](O)[C@H](NCCCNC(=O)[C@@H](CCc4ccccc4)NC(=O)OCc4ccccc4)C(=O)OC(C)(C)C)[C@@H](O[Si](C)(C)C(C)(C)C)[C@H]3O[Si](C)(C)C(C)(C)C)c2=O)cc1` (stereo not given in full), the MIC in the test on Staphylococcus sp. was 128 µg/mL (≈ 119 µM); against Bacteria, > 128 µg/mL; in the test on Enterococcus sp., 128 µg/mL (≈ 119 µM).
With `COc1ccc(Cn2c(=O)ccn([C@@H]3OC([C@H](O)[C@H](NCCCNC(=O)[C@@H](C)NC(=O)OCc4ccccc4)C(=O)OC(C)(C)C)[C@@H](O[Si](C)(C)C(C)(C)C)[C@H]3O[Si](C)(C)C(C)(C)C)c2=O)cc1` (stereo not given in full), the MIC is > 128 µg/mL in the test with Staphylococcus sp., > 128 µg/mL with Bacteria and 128 µg/mL (≈ 130 µM) against Enterococcus sp..
For the molecule `COc1ccc(Cn2c(=O)ccn([C@@H]3OC([C@H](O)[C@H](NCCCNC(=O)[C@H](N)CC(=O)OCc4ccccc4)C(=O)OC(C)(C)C)[C@@H](O[Si](C)(C)C(C)(C)C)[C@H]3O[Si](C)(C)C(C)(C)C)c2=O)cc1` (stereo not given in full), the Inhibitory activity result in test [1] and in [3] was “Inhibit” in each case. The figures for the minimal inhibitory concentration (MIC) with Staphylococcus sp., against Bacteria and with Enterococcus sp. were 16 µg/mL (≈ 16.3 µM), 128 µg/mL (≈ 130 µM) and 4 µg/mL (≈ 4.06 µM), respectively. In addition, the Inhibitory activity entry in test [2], in [4] and in test [5] was “inactive” in each case.
`COc1ccc(Cn2c(=O)ccn([C@@H]3OC([C@H](O)[C@H](NCCCNC(=O)[C@@H](CC(C)C)NC(=O)[C@H](CCC/N=C(\N)N[N+](=O)[O-])NC(=O)N[C@H](C(=O)OCc4ccccc4)C(C)C)C(=O)OC(C)(C)C)[C@@H](O[Si](C)(C)C(C)(C)C)[C@H]3O[Si](C)(C)C(C)(C)C)c2=O)cc1` (stereo not given in full): the MIC against Staphylococcus sp., with Bacteria and in the test with Enterococcus sp. was > 128 µg/mL in each case.
In the case of `COc1ccc(Cn2c(=O)ccn([C@@H]3OC([C@H](O)[C@H](NCCCNC(=O)[C@H](NC(=O)[C@H](CCC/N=C(\N)N[N+](=O)[O-])NC(=O)N[C@H](C(=O)OCc4ccccc4)C(C)C)C(C)O)C(=O)OC(C)(C)C)[C@@H](O[Si](C)(C)C(C)(C)C)[C@H]3O[Si](C)(C)C(C)(C)C)c2=O)cc1` (stereo not given in full), the values for the MIC in the test on Staphylococcus sp., in the test on Bacteria and in the test on Enterococcus sp. were 128 µg/mL (≈ 97.4 µM), 64 µg/mL (≈ 48.7 µM) and 64 µg/mL (≈ 48.7 µM), respectively.
Regarding `COc1ccc(Cn2c(=O)ccn([C@@H]3OC([C@H](O)[C@H](NCCCNC(=O)[C@H](NC(=O)[C@H](CCC/N=C(\N)N[N+](=O)[O-])NC(=O)N[C@H](C(=O)OCc4ccccc4)C(C)C)C(O)C(C)C)C(=O)OC(C)(C)C)[C@@H](O[Si](C)(C)C(C)(C)C)[C@H]3O[Si](C)(C)C(C)(C)C)c2=O)cc1` (stereo not given in full), the MIC in the test with Staphylococcus sp., in the test on Bacteria and in the test on Enterococcus sp. was > 128 µg/mL in each case.
For `COc1ccc(Cn2c(=O)ccn([C@@H]3OC([C@H](O)[C@H](NCCCNC(=O)[C@@H](CC(C)C)NC(=O)OCc4ccccc4)C(=O)O)[C@@H](O)[C@H]3O)c2=O)cc1` (stereo not given in full), the figures for the MIC in the test with Staphylococcus sp., in the test on Bacteria and against Enterococcus sp. were > 128 µg/mL, > 128 µg/mL and 128 µg/mL (≈ 173 µM), respectively.
On to `CC(C)C(O)[C@@H](NC(=O)OCc1ccccc1)C(=O)NCCCN[C@H](C(=O)OC(C)(C)C)[C@@H](O)C1O[C@@H](n2ccc(=O)[nH]c2=O)[C@H](O[Si](C)(C)C(C)(C)C)[C@@H]1O[Si](C)(C)C(C)(C)C` (stereo not given in full), for which the values for the MIC against Staphylococcus sp., in the test with Bacteria and with Enterococcus sp. were > 128 µg/mL, > 128 µg/mL and 64 µg/mL (≈ 69.4 µM), respectively.
`COc1ccc(Cn2c(=O)ccn([C@@H]3OC([C@H](O)[C@H](NCCCNC(=O)[C@H](N)CC(C)C)C(=O)OC(C)(C)C)[C@@H](O)[C@H]3O)c2=O)cc1` (stereo not given in full): the MIC in the test on Staphylococcus sp., with Bacteria and in the test on Enterococcus sp. was > 128 µg/mL each time.
In the case of `COc1ccc(Cn2c(=O)ccn([C@@H]3OC([C@H](O)[C@H](NCCCNC(=O)[C@@H](CC(=O)OCc4ccccc4)NC(=O)OCc4ccccc4)C(=O)OC(C)(C)C)[C@@H](O[Si](C)(C)C(C)(C)C)[C@H]3O[Si](C)(C)C(C)(C)C)c2=O)cc1` (stereo not given in full), the MIC against Staphylococcus sp. is > 128 µg/mL; in the test with Bacteria, > 128 µg/mL; with Enterococcus sp., 4 µg/mL (≈ 3.58 µM).
In the case of `COc1ccc(Cn2c(=O)ccn([C@@H]3OC([C@H](O)[C@H](NCCCNC(=O)[C@@H](CCCCNC(=O)OCc4ccccc4)NC(=O)OCc4ccccc4)C(=O)OC(C)(C)C)[C@@H](O[Si](C)(C)C(C)(C)C)[C@H]3O[Si](C)(C)C(C)(C)C)c2=O)cc1` (stereo not given in full), the MIC in the test with Staphylococcus sp., with Bacteria and against Enterococcus sp. was > 128 µg/mL each time.
`COc1ccc(Cn2c(=O)ccn([C@@H]3OC([C@H](O)[C@H](NCCCNC(=O)[C@H](N)CCC(=O)OC(C)(C)C)C(=O)OC(C)(C)C)[C@@H](O[Si](C)(C)C(C)(C)C)[C@H]3O[Si](C)(C)C(C)(C)C)c2=O)cc1` (stereo not given in full): the MIC in the test with Staphylococcus sp., against Bacteria and against Enterococcus sp. was > 128 µg/mL throughout. The Inhibitory activity entry in test [6], in [7], in test [2], in test [4] and in [5] was “inactive” each time.
Regarding `COc1ccc(Cn2c(=O)ccn([C@@H]3OC([C@H](O)[C@H](NCCCNC(=O)[C@@H](CC(C)C)NC(=O)OCc4ccccc4)C(=O)OC(C)(C)C)[C@@H](O)[C@H]3O)c2=O)cc1` (stereo not given in full), the minimum inhibitory concentration (MIC) against Staphylococcus sp., in the test on Bacteria and against Enterococcus sp. was > 128 µg/mL throughout.
On to `COc1ccc(Cn2c(=O)ccn([C@@H]3OC([C@H](O)[C@H](NCCCNC(=O)[C@@H](CC(C)C)NC(=O)[C@H](CCCN=C(N)N)NC(=O)N[C@H](C(=O)O)C(C)C)C(=O)O)[C@@H](O)[C@H]3O)c2=O)cc1` (stereo not given in full), for which the MIC in the test with Staphylococcus sp., against Bacteria and in the test with Enterococcus sp. was > 128 µg/mL in each case. Also, the Inhibitory activity entry in [6], in [7], in test [2], in test [4] and in test [5] was “inactive” in each case.
Consider `COc1ccc(Cn2c(=O)ccn([C@@H]3OC([C@H](O)[C@H](NCCCNC(=O)[C@@H](CC(C)C)NC(=O)[C@H](CCCN=C(N)N)NC(=O)N[C@H](C(=O)O)C(C)C)C(=O)OC(C)(C)C)[C@@H](O[Si](C)(C)C(C)(C)C)[C@H]3O[Si](C)(C)C(C)(C)C)c2=O)cc1` (stereo not given in full), for which the MIC with Staphylococcus sp., against Bacteria and against Enterococcus sp. was > 128 µg/mL in each case.
In the case of `COc1ccc(Cn2c(=O)ccn([C@@H]3OC([C@H](O)[C@H](NCCCNC(=O)[C@@H](CCC(=O)OC(C)(C)C)NC(=O)OCc4ccccc4)C(=O)OC(C)(C)C)[C@@H](O[Si](C)(C)C(C)(C)C)[C@H]3O[Si](C)(C)C(C)(C)C)c2=O)cc1` (stereo not given in full), the MIC against Staphylococcus sp. was 128 µg/mL (≈ 117 µM); in the test with Bacteria, > 128 µg/mL; in the test with Enterococcus sp., > 128 µg/mL.
On to `COc1ccc(Cn2c(=O)ccn([C@@H]3OC([C@H](O)[C@H](NCCCNC(=O)[C@H](N)CC(C)C)C(=O)O)[C@@H](O)[C@H]3O)c2=O)cc1` (stereo not given in full), for which the figures for the MIC with Staphylococcus sp., with Bacteria and against Enterococcus sp. were > 128 µg/mL, > 128 µg/mL and 128 µg/mL (≈ 211 µM), respectively.
In the case of `COc1ccc(Cn2c(=O)ccn([C@@H]3OC([C@H](O)[C@H](NCCCNC(=O)[C@H](N)CCc4ccccc4)C(=O)OC(C)(C)C)[C@@H](O[Si](C)(C)C(C)(C)C)[C@H]3O[Si](C)(C)C(C)(C)C)c2=O)cc1` (stereo not given in full), the MIC with Staphylococcus sp., in the test on Bacteria and in the test with Enterococcus sp. was > 128 µg/mL in each case. The Inhibitory activity result in test [6], in test [7], in test [2], in test [4] and in [5] was “inactive” in each case.
Regarding `COc1ccc(Cn2c(=O)ccn([C@@H]3OC([C@H](O)[C@H](NCCCNC(=O)[C@@H](CC(C)C)NC(=O)[C@H](CCC/N=C(\N)N[N+](=O)[O-])NC(=O)N[C@H](C(=O)OCc4ccccc4)C(C)C)C(=O)O)[C@@H](O)[C@H]3O)c2=O)cc1` (stereo not given in full), the minimal inhibitory concentration (MIC) against Staphylococcus sp., in the test with Bacteria and with Enterococcus sp. was > 128 µg/mL each time.
